What was measured:
Format in all cases: functional, Homo sapiens
[1] = Growth inhibition of glioblastoma cells (LNZ 308 cell) by the compound (300 uM) upon incubation for 48 hours using MTT assay; set-up: unit: %
How it was run: (§1)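 Human glioblastoma cells were kept in DMEM with 4.5 g/L glucose, 5% FCS and antibiotics, then plated for 24-72 h. They were exposed in fresh complete medium for 24, 48 or 72 h to 0, 100, 200 or 300 µM compound, with stocks in methanol/PBS 1:20. MTT at 0.2 mg/mL was present for the final 2 h. Formazan was dissolved in 0.1 N HCl/2-propanol and read at 540 nm. Readings were expressed relative to untreated cells. Triplicate wells.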

[2] = Growth inhibition of glioblastoma cells (LNZ 308 cell) by the compound (100 uM) upon incubation for 72 hours using MTT assay; set-up: unit not given here; how it was run: as §1
[3] = Growth inhibition of glioblastoma cells (LNZ 308) by the compound (200 uM) upon incubation for 24 hours using MTT assay; how it was run: as §1
[4] = Growth inhibition of glioblastoma cells (LN18) by the compound (200 uM) upon incubation for 48 hours using MTT assay; set-up: unit not given here; how it was run: as §1
[5] = Growth inhibition of glioblastoma cells (LNZ 308 cell) by the compound (100 uM) upon incubation for 48 hours using MTT assay; set-up: unit not given here; how it was run: as §1
[6] = Growth inhibition of glioblastoma cells (LN18) by the compound (300 uM) upon incubation for 72 hours using MTT assay; set-up: unit not given here; how it was run: as §1
[7] = Growth inhibition of glioblastoma cells (LNZ 308 cell) by the compound (200 uM) upon incubation for 72 hours using MTT assay; set-up: unit: %; how it was run: as §1
[8] = Growth inhibition of glioblastoma cells (LN18) by the compound (300 uM) upon incubation for 24 hours using MTT assay; set-up: unit not given here; how it was run: as §1
[9] = Growth inhibition of glioblastoma cells (LNZ 308 cell) by the compound (200 uM) upon incubation for 48 hours using MTT assay; set-up: unit: %; how it was run: as §1
[10] = Growth inhibition of glioblastoma cells (LN18) by the compound (200 uM) upon incubation for 24 hours using MTT assay; set-up: unit: %; how it was run: as §1
[11] = Growth inhibition of glioblastoma cells (LN18) by the compound (100 uM) upon incubation for 48 hours using MTT assay; set-up: unit: %; how it was run: as §1
[12] = Growth inhibition of glioblastoma cells (LNZ 308 cell) by the compound (300 uM) upon incubation for 72 hours using MTT assay; set-up: unit: %; how it was run: as §1
[13] = Growth inhibition of glioblastoma cells (LNZ 308 cell) by the compound (100 uM) upon incubation for 24 hours using MTT assay; set-up: unit not given here; how it was run: as §1
[14] = Growth inhibition of glioblastoma cells (LNZ 308 cell) by the compound (200 uM) upon incubation for 24 hours using MTT assay; set-up: unit: %; how it was run: as §1
[15] = Growth inhibition of glioblastoma cells (LNZ 308 cell) by the compound (300 uM) upon incubation for 24 hours using MTT assay; set-up: unit not given here; how it was run: as §1
[16] = Growth inhibition of glioblastoma cells (LN18) by the compound (300 uM) upon incubation for 48 hours using MTT assay; set-up: unit: %; how it was run: as §1
[17] = Growth inhibition of glioblastoma cells (LN18) by the compound (100 uM) upon incubation for 72 hours using MTT assay; set-up: unit: %; how it was run: as §1
[18] = Growth inhibition of glioblastoma cells (LN18) by the compound (200 uM) upon incubation for 72 hours using MTT assay; set-up: unit not given here; how it was run: as §1
[19] = Growth inhibition of glioblastoma cells (LN18) by the compound (200 uM) upon incubation for 24 hr using MTT assay; how it was run: as §1
[20] = Growth inhibition of glioblastoma cells (LN18) by the compound (300 uM) after 24 hr using MTT assay; how it was run: as §1
[21] = Growth inhibition of glioblastoma cells (LN18) by the compound (300 uM) upon incubation for 48 hr using MTT assay; how it was run: as §1
[22] = Growth inhibition of glioblastoma cells (LN18) by the compound (300 uM) upon incubation for 72 hr using MTT assay; how it was run: as §1
[23] = Growth inhibition of glioblastoma cells (LN18) by the compound (100 uM) upon incubation for 24 hours using MTT assay; how it was run: as §1

Work on `O=C(OCC(NC[C@H]1NC[C@H](O)[C@@H]1O)c1ccccc1)c1ccc(F)cc1` (stereo partly specified) yielded a Growth inhibition [1] of 17, a Growth inhibition [2] of 8 and a Growth inhibition [3] of 16. The Growth inhibition [4] was 16, the Growth inhibition [5] was 10 and the Growth inhibition [6] was 31. For the same compound, the Growth inhibition [7] was 24, the Growth inhibition [8] was 20 and the Growth inhibition [9] was 18. The Growth inhibition [10] was 22, the Growth inhibition [11] was 5 and the Growth inhibition [12] was 32. For the same compound, the Growth inhibition [13] was 4, the Growth inhibition [14] was 16 and the Growth inhibition [15] was 21. For the same compound, the Growth inhibition [16] was 24, the Growth inhibition [17] was 4 and the Growth inhibition [18] was 14.
Compound `O=C(OCC(NC[C@H]1NC[C@H](O)[C@@H]1O)c1ccccc1)c1cccc(Br)c1` (stereo partly specified) has a Growth inhibition [1] of 31, a Growth inhibition [2] of 13 and a Growth inhibition [3] of 5. For the same compound, the Growth inhibition [4] was 25, the Growth inhibition [5] was 17 and the Growth inhibition [7] was 23. It also gave a Growth inhibition [19] of 10, a Growth inhibition [9] of 23 and a Growth inhibition [11] of 21. The Growth inhibition [20] was 16, the Growth inhibition [12] was 34 and the Growth inhibition [13] was 5. It also gave a Growth inhibition [21] of 29, a Growth inhibition [14] of 5 and a Growth inhibition [15] of 17. It also gave a Growth inhibition [17] of 18, a Growth inhibition [22] of 36 and a Growth inhibition [18] of 24.
Compound `O=C(OCC(NC[C@H]1NC[C@H](O)[C@@H]1O)c1ccccc1)c1ccc(Br)cc1` (stereo partly specified) has a Growth inhibition [1] of 78, a Growth inhibition [2] of 24 and a Growth inhibition [4] of 48. For the same compound, the Growth inhibition [5] was 15, the Growth inhibition [6] was 97 and the Growth inhibition [7] was 56. For the same compound, the Growth inhibition [8] was 92, the Growth inhibition [9] was 33 and the Growth inhibition [10] was 67. It also gave a Growth inhibition [11] of 17, a Growth inhibition [12] of 96 and a Growth inhibition [23] of 5. For the same compound, the Growth inhibition [13] was 11, the Growth inhibition [14] was 60 and the Growth inhibition [15] was 87. It also gave a Growth inhibition [16] of 95, a Growth inhibition [17] of 31 and a Growth inhibition [18] of 68.
With `O=C(OCC(NC[C@H]1NC[C@H](O)[C@@H]1O)c1ccccc1)c1ccccc1F` (stereo partly specified) the Growth inhibition [1] was 18, the Growth inhibition [2] was 0 and the Growth inhibition [4] was 10. It also gave a Growth inhibition [5] of 6, a Growth inhibition [6] of 15 and a Growth inhibition [7] of 17. It also gave a Growth inhibition [8] of 26, a Growth inhibition [9] of 15 and a Growth inhibition [10] of 17. For the same compound, the Growth inhibition [11] was 7, the Growth inhibition [12] was 26 and the Growth inhibition [13] was 0. For the same compound, the Growth inhibition [14] was 18, the Growth inhibition [15] was 23 and the Growth inhibition [16] was 8. For the same compound, the Growth inhibition [17] was 3 and the Growth inhibition [18] was 14.

Source: ChEMBL document CHEMBL1145149, “Functionalized pyrrolidines inhibit alpha-mannosidase activity and growth of human glioblastoma and melanoma cells” (J Med Chem, 2005)
